Active and inactive are the calls of the source. The calls are words filed in the database; no cut-off is given here.

The species entered for assay [1] is Rattus norvegicus. The experiment in a line: Modulation of [3H]NCS-382 binding to alpha4betadelta GABAA receptor in rat cortical membranes after 1 hr by TopCount scintillation counting method. The assay is classed as cell membranes. A digest of the protocol: (§1)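 Rat cortical membrane homogenate (50-70 µg protein per well) incubated with 16 nM [³H]NCS-382 and increasing analogue concentrations, 1 hr at 0-4 °C. Bound ligand collected by rapid filtration on GF/C filters and counted by scintillation. Single-point screen at 100 µM; cooperativity factor (α) and modulator Kb obtained by curve fitting. Triplicates, at least three independent experiments.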

The species entered for assay [2] is Rattus norvegicus. The experiment in a line: Modulation of [3H]NCS-382 binding to alpha4betadelta GABAA receptor in rat cortical membranes assessed as [3H]NCS-382 binding at 100 uM after 1 hr by TopCount scintillation counting method relative to control. It is filed as cell membranes. In short, it runs like this: as §1
In assay [3] the target is GABA-A receptor; alpha-1/beta-2/gamma-2 (Homo sapiens) (UniProt P14867+P47870+P18507). The experiment in a line: Modulation of human alpha1beta2gamma2S GABAA receptor expressed in Xenopus laevis oocytes assessed as increase in GABA-induced current at 1 mM at -60 mV holding potential by two-electrode voltage clamp electrophysiology method. It is filed as cell-based. A digest of the protocol:
(§2)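 cRNA for human α1β2 (1:1) or α1β2γ2S (5:1:5) subunits injected into X. laevis oocytes (0.9–1.8 ng) and stored at 18 °C in Barth's solution, pH 7.5. Two-electrode voltage clamp in perfused recording solution at pH 7.4. Test compound at 1 mM applied with 1 mM GABA. Currents normalized and given as fold potentiation.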

Assay [4] deals with GABA-A receptor; GABA-A site (alpha1/beta2 interface) (Homo sapiens) (UniProt P14867+P47870). The assay is described as follows: Modulation of human alpha1beta2 GABAA receptor expressed in Xenopus laevis oocytes assessed as increase in GABA-induced current at 1 mM at -60 mV holding potential by two-electrode voltage clamp electrophysiology method. The assay is classed as cell-based. A digest of the protocol:
as §2

In assay [5] the target is T1, Gamma-aminobutyric acid receptor subunit alpha-1/beta-2/delta (Homo sapiens) (UniProt P14867+P47870+O14764). The assay is described as follows: Agonist activity at human alpha1beta2delta GABAA receptor expressed in Xenopus laevis oocytes assessed as increase in current amplitude at 1 mM at -60 mV holding potential by two-electrode voltage clamp electrophysiology method. It is filed as cell-based. In short, it runs like this:
(§3)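 X. laevis oocytes injected with 0.9–1.8 ng cRNA for human α1, β2 and δ subunits (5:1:5) and stored at 18 °C in Barth's solution, pH 7.5. Two-electrode voltage clamp with 3 M KCl electrodes (~2–4 MΩ), perfused with recording solution at pH 7.4. Compound co-applied with 1 mM GABA. Initial and rebound currents expressed as fold increase over the 1 mM GABA response, mean ± S.E.M.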

Assay [6] has as its target T1, Gamma-aminobutyric acid receptor subunit alpha-1/beta-2/delta (Homo sapiens). The experiment in a line: Modulation of human alpha1beta2delta GABAA receptor expressed in Xenopus laevis oocytes assessed as increase in GABA-induced current at 1 mM at -60 mV holding potential by two-electrode voltage clamp electrophysiology method relative to control. It is filed as cell-based. In short, it runs like this:
as §3

For assay [7] the target is unchanged. The assay is described as follows: Modulation of human alpha1beta2delta GABAA receptor expressed in Xenopus laevis oocytes assessed as increase in GABA-induced current by measuring rebound current at 1 mM at -60 mV holding potential measured after termination of compound application by two-electrode voltage clamp electrophysiology method relative to control. The assay is classed as cell-based. In short, it runs like this:
as §3

For assay [8] the target is unchanged. The experiment in a line: Modulation of human alpha1beta2delta GABAA receptor expressed in Xenopus laevis oocytes assessed as increase in GABA-induced current by measuring rebound current at -60 mV holding potential measured after termination of compound application by two-electrode voltage clamp electrophysiology method relative to control. It is filed as cell-based. A digest of the protocol:
as §3

Consider `CCCCN1C(=S)NC(c2cccc(O)c2)C(C(=O)OCC)=C1C` (stereo not given), for which, in the assay filed under Rattus norvegicus [1], the Kb result is “inactive”. The “%max” value in the assay listed under Rattus norvegicus [2] is “inactive”.
On to `CCOC(=O)C1=C(C)N(CC)C(=S)NC1c1cccc(O)c1` (stereo not given), for which, in the assay filed under Rattus norvegicus [2], the %max came to 130%.
Still for that read-out and setting: in the case of `CC(=O)C1=C(C)NC(=S)NC1c1cccc(O)c1` (stereo not given) it was 130%.
For the compound `CCOC(=O)C1=C(C)NC(=S)NC1c1ccc(O)c(O)c1` (stereo not given), the result in assay [3], in assay [4] and in assay [5] was inactive. In the assay filed under Rattus norvegicus [1], this compound returned a pKb of 3.68. Also, the %max in the assay filed under Rattus norvegicus [2] was 246%. The fold change (FC) in assay [6] is 2.7. For the same compound, in assay [7], the outcome was Active.
Take `CCOC(=O)C1=C(C)NC(=S)NC1c1cccc(O)c1` (stereo not given): the result in assay [3], in assay [4] and in assay [5] was inactive. In addition, the Activity result in assay [8] was “Dose-dependent effect”. Besides, in the assay filed under Rattus norvegicus [1], the pKb was 3.96. Besides, the %max in the assay listed under Rattus norvegicus [2] was 185%. Further, the fold change (FC) in assay [6] is 2.9.
Consider `CCOC(=O)C1=C(C)NC(=S)NC1c1ccc(C)cc1` (stereo not given), for which the Kb result in the assay listed under Rattus norvegicus [1] is “inactive”. Besides, in the assay listed under Rattus norvegicus [2], the “%max” value was “inactive”.
`CC1=C(C(=O)O)C(c2cccc(O)c2)NC(=S)N1` (stereo not given): the Kb entry in the assay listed under Rattus norvegicus [1] is “inactive”. The “%max” value in the assay filed under Rattus norvegicus [2] was “inactive”.
Consider `CCOC(=O)C1=C(C)NC(=S)NC1c1cn(-c2ccccc2)nn1` (stereo not given), for which the Kb entry in the assay listed under Rattus norvegicus [1] was “inactive”. Also, in the assay listed under Rattus norvegicus [2], the “%max” value was “inactive”.
Regarding `CCOC(=O)C1=C(C)NC(=S)NC1c1cccc(C)c1` (stereo not given), the Kb entry in the assay filed under Rattus norvegicus [1] is “inactive”. Besides, the “%max” value in the assay filed under Rattus norvegicus [2] is “inactive”.
Take `CCOC(=O)C1=C(C)N=C(S)NC1c1cccc([N+](=O)[O-])c1` (stereo not given): the Kb result in the assay listed under Rattus norvegicus [1] is “inactive”. For the same compound, in the assay filed under Rattus norvegicus [2], the “%max” value is “inactive”.
Regarding `CCOC(=O)C1=C(C)NC(=O)NC1c1ccccc1` (stereo not given), in the assay filed under Rattus norvegicus [1], the Kb entry is “inactive”. In addition, the “%max” value in the assay listed under Rattus norvegicus [2] is “inactive”.
In the case of `CCOC(=O)C1=C(c2ccccc2)NC(=S)NC1c1cccc(O)c1` (stereo not given), in the assay listed under Rattus norvegicus [1], the Kb result is “inactive”. In addition, the “%max” value in the assay filed under Rattus norvegicus [2] was “inactive”.
As for `CCN(CC)C(=O)C1=C(C)NC(=S)NC1c1cccc(O)c1` (stereo not given), in the assay filed under Rattus norvegicus [1], the Kb result was “inactive”. In the assay filed under Rattus norvegicus [2], the “%max” value is “inactive”.
As to `CCOC(=O)C1=C(C)N(c2ccccc2)C(=S)NC1c1cccc(O)c1` (stereo not given), in the assay listed under Rattus norvegicus [1], the Kb entry is “inactive”. Besides, in the assay listed under Rattus norvegicus [2], the “%max” value was “inactive”.
On to `CCOC(=O)C1=C(C)NC(=O)NC1c1cccc(O)c1` (stereo not given), for which the result in assay [3], in assay [4] and in assay [5] was inactive. In addition, the Kb entry in the assay listed under Rattus norvegicus [1] was “inactive”. In the assay filed under Rattus norvegicus [2], the “%max” value is “inactive”. Besides, the fold change (FC) in assay [6] worked out at 6.2.
With `CCOC(=O)C1=C(C)N=C(S)NC1C` (stereo not given), the Kb entry in the assay listed under Rattus norvegicus [1] was “inactive”. Also, the “%max” value in the assay listed under Rattus norvegicus [2] was “inactive”.
Turning to `CCOC(=O)C1=C(C)NC(=S)N[C@H]1c1cccc(O)c1`, the pKb in the assay listed under Rattus norvegicus [1] stood at 3.95. In addition, the %max in the assay filed under Rattus norvegicus [2] was found to be 208%.
On to `CCOC(=O)C1=C(C)NC(=S)NC1c1cccc(F)c1` (stereo not given), for which, in the assay listed under Rattus norvegicus [1], the Kb result was “inactive”. Also, the “%max” value in the assay filed under Rattus norvegicus [2] is “inactive”.
In the case of `CCOC(=O)C1=C(C)NC(=S)NC1c1cccc(Cl)c1` (stereo not given), in the assay filed under Rattus norvegicus [1], the Kb result was “inactive”. For the same compound, the “%max” value in the assay listed under Rattus norvegicus [2] is “inactive”.
Regarding `CCOC(=O)C1=C(C)N(C)C(=S)N(C)C1c1cccc(O)c1` (stereo not given), in the assay listed under Rattus norvegicus [1], the Kb entry is “inactive”. Besides, in the assay listed under Rattus norvegicus [2], the “%max” value was “inactive”.
As for `CCOC(=O)C1=C(C)N(C)C(=S)NC1c1cccc(O)c1` (stereo not given), the result in assay [3], in assay [4] and in assay [5] was inactive. For the same compound, in the assay filed under Rattus norvegicus [1], the Kb worked out at 87 µM. The pKb in the assay listed under Rattus norvegicus [1] is 4.06. In addition, the %max in the assay filed under Rattus norvegicus [2] is 177%. Moreover, the fold change (FC) in assay [6] turned out to be 3.1. In addition, in assay [7], the outcome was Active.
With `CCOC(=O)C1=C(CC)NC(=S)NC1c1cccc(O)c1` (stereo not given), the result in assay [3], in assay [4] and in assay [5] was inactive. This compound had a pKb in the assay filed under Rattus norvegicus [1] of 3.98. The %max in the assay listed under Rattus norvegicus [2] was determined as 245%. For the same compound, the fold change (FC) in assay [6] was 1.4. Further, in assay [7], the result was Active.
`CCOC(=O)C1=C(C)NC(=S)NC1c1cccnc1` (stereo not given): the Kb result in the assay filed under Rattus norvegicus [1] is “inactive”. Further, the “%max” value in the assay listed under Rattus norvegicus [2] was “inactive”.
As for `CCOC(=O)C1=C(C)NC(=S)N[C@@H]1c1cccc(O)c1`, the negative-log Kb (pKb) in the assay listed under Rattus norvegicus [1] is 3.48. Further, in the assay listed under Rattus norvegicus [2], the %max stood at 171%.
With `CCOC(=O)C1=C(C)NC(=S)NC1c1ccc(O)cc1` (stereo not given), the Kb result in the assay listed under Rattus norvegicus [1] is “inactive”. Also, in the assay listed under Rattus norvegicus [2], the “%max” value was “inactive”.
As to `COC(=O)C1=C(C)NC(=S)NC1c1cccc(O)c1` (stereo not given), the result in assay [3], in assay [4] and in assay [5] was inactive. The pKb in the assay filed under Rattus norvegicus [1] turned out to be 3.46. Moreover, the %max in the assay listed under Rattus norvegicus [2] is 194%. In assay [6], the fold change (FC) was found to be 1.3. The outcome in assay [7] was Active.
For the compound `CCOC(=O)C1=C2CCCN2C(=S)NC1c1cccc(O)c1` (stereo not given), the Kb result in the assay listed under Rattus norvegicus [1] was “inactive”. For the same compound, in the assay listed under Rattus norvegicus [2], the “%max” value is “inactive”.
In the case of `CCOC(=O)C1=C(C)N(Cc2ccccc2)C(=S)NC1c1cccc(O)c1` (stereo not given), in the assay listed under Rattus norvegicus [1], the Kb entry was “inactive”. In addition, the “%max” value in the assay filed under Rattus norvegicus [2] is “inactive”.
In the case of `CCOC(=O)C1=C(C)NC(=S)NC1c1cc(O)cc(O)c1` (stereo not given), in the assay listed under Rattus norvegicus [1], the pKb worked out at 3.83. For the same compound, the %max in the assay listed under Rattus norvegicus [2] came out at 247%.
As for `CC1=C(C(=O)OCc2ccccc2)C(c2cccc(O)c2)NC(=S)N1` (stereo not given), the Kb result in the assay filed under Rattus norvegicus [1] was “inactive”. The “%max” value in the assay listed under Rattus norvegicus [2] is “inactive”.
Take `COC(=O)C1=C(C)NC(=O)NC1c1ccccc1` (stereo not given): the outcome in assay [3], in assay [4] and in assay [5] was inactive. Moreover, the Kb entry in the assay filed under Rattus norvegicus [1] is “inactive”. The fold change (FC) in assay [6] was 5.9.
Turning to `CCOC(=O)C1=C(C)NC(=S)NC1c1cccc(OC)c1` (stereo not given), the Kb entry in the assay filed under Rattus norvegicus [1] is “inactive”. The “%max” value in the assay filed under Rattus norvegicus [2] is “inactive”.
Take `CCOC(=O)C1=C(C(C)(C)C)NC(=S)NC1c1cccc(O)c1` (stereo not given): the %max in the assay listed under Rattus norvegicus [2] came out at 130%.
In the case of `CCOC(=O)C1=C(C(C)C)NC(=S)NC1c1cccc(O)c1` (stereo not given), in the assay listed under Rattus norvegicus [2], the %max was 130%.
The same measure, in the same setting: to `CCC(=O)C1=C(CC)NC(=S)NC1c1cccc(O)c1` (stereo not given) belongs 130%.
As for `COC(=O)C1=C(C)N(C)C(=S)NC1c1cccc(O)c1` (stereo not given), the Kb entry in the assay filed under Rattus norvegicus [1] is “inactive”. In addition, the “%max” value in the assay filed under Rattus norvegicus [2] is “inactive”.
Regarding `CCCC1=C(C(=O)OCC)C(c2cccc(O)c2)NC(=S)N1` (stereo not given), the %max in the assay listed under Rattus norvegicus [2] came out at 198%.
With `CCOC(=O)C1=C(C)NC(=S)NC1c1ccccc1` (stereo not given), the Kb entry in the assay listed under Rattus norvegicus [1] was “inactive”. Besides, the “%max” value in the assay listed under Rattus norvegicus [2] was “inactive”.
For `CCOC(=O)C1=C(C)NC(=S)NC1c1ccnn1C` (stereo not given), the Kb entry in the assay filed under Rattus norvegicus [1] is “inactive”. In addition, in the assay filed under Rattus norvegicus [2], the “%max” value was “inactive”.

Values taken from ChEMBL document CHEMBL4190247, “Monastrol, a 3,4-dihydropyrimidin-2(1H)-thione, as structural scaffold for the development of modulators for GHB high-affinity binding sites and α1β2δ GABAA receptors” (Eur J Med Chem, 2017).
